In brackets after ≈: the same amount, converted by molar mass. Activity calls are given as the source filed them. No cut-off for these calls is given here.
Assays:
[1] = system: Botrytis cinerea; assay: Antifungal activity against Botrytis cinerea infected tomato plant assessed as leaf area with disease after 2 days relative to control; assay type: functional; conditions: 48 h
Method in brief: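 Tomato plants (cv. Roter Gnom, four weeks old) received a spray-chamber application of formulated compound in water. A spore suspension was sprayed on 2 days after treatment. Plants were incubated in a greenhouse at 20 °C and 95% rh. Diseased leaf area (%) was assessed 5–6 days after application, when untreated checks were adequately diseased.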

[2] = system: Alternaria solani; assay: Antifungal activity against Alternaria solani infected in tomato plant assessed as leaf area with disease after 2 days relative to control; assay type: functional; conditions: 48 h
Method in brief: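 Four-week-old tomato plants (cv. Roter Gnom) were sprayed in a chamber with formulated compound diluted in water. Plants were spray-inoculated with a spore suspension 2 days later and held in a greenhouse at 22/18 °C (day/night) and 95% rh.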

[3] = system: Zymoseptoria tritici; assay: Antifungal activity against Mycosphaerella graminicola infected in wheat plant assessed as decrease in wheat leaf blotch relative to control; assay type: functional
Method in brief: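 Wheat plants (cv. Riband, two weeks old) were treated in a spray chamber with formulated compound diluted in water and spray-inoculated with spores 1 day later. They were incubated for 1 day at 22/21 °C (day/night) and 95% rh, then kept in a greenhouse at 22/21 °C and 70% rh. Efficacy was scored 16–19 days after application, against diseased untreated checks.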

[4] = biological target: Tubulin (Sus scrofa) (UniProt P02554+P02550); assay: Induction of porcine tubulin polymerization at 0.24 to 20 ppm by spectrophotometric analysis; assay type: protein assay
Method in brief: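 Compound was added at reaction start at 20, 2.2 and 0.24 ppm from a 0.2 mM DMSO solution. The reaction was started at 37 °C and followed by absorbance at 340 nm. Paclitaxel served as positive control and DMSO as negative control.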

Sequence of Tubulin (Sus scrofa) (P02550 whole entry, looked up): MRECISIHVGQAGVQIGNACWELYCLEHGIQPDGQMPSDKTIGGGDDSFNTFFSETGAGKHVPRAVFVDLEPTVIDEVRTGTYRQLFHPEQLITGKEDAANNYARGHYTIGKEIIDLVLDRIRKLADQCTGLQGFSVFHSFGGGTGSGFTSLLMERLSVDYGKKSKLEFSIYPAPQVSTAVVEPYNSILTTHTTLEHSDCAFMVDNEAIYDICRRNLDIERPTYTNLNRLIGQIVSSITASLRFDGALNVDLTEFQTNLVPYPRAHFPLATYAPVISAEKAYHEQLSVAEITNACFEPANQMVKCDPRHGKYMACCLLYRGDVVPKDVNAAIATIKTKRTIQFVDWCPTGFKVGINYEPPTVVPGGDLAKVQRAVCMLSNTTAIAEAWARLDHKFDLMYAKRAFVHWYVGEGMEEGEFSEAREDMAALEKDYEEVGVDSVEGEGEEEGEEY
Sequence of Tubulin (Sus scrofa) (P02554 whole entry, looked up): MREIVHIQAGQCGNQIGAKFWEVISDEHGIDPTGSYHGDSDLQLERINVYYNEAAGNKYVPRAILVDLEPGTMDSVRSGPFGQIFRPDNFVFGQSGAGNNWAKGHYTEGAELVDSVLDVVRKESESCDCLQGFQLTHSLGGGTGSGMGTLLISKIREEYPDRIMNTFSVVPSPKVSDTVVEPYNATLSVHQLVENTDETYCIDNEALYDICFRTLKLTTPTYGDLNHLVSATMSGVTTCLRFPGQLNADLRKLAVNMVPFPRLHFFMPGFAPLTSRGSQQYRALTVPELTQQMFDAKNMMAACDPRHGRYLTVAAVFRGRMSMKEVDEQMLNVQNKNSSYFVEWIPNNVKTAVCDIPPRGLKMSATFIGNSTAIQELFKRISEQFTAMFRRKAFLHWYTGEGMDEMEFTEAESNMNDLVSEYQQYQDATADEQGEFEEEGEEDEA

Row | Compound | EC80 [1] [µg/mL] | EC80 [2] [µg/mL] | EC80 [3] [µg/mL] | Activity [4]
1 | CSc1nnc(Cl)c(-c2c(F)cc(F)cc2F)c1-c1ccc(Cl)cc1 | 124 (≈ 309 µM) | 42 (≈ 105 µM) | 90 (≈ 224 µM) | 
2 | Cc1nnc(F)c(-c2c(F)cc(F)cc2F)c1-c1ccc(Cl)cc1 | 8 (≈ 22.7 µM) | 17 (≈ 48.2 µM) | 191 (≈ 542 µM) | 
3 | COc1nnc(C)c(-c2ccc(Cl)cc2)c1-c1c(F)cc(F)cc1F | 97 (≈ 266 µM) | 57 (≈ 156 µM) | 53 (≈ 145 µM) | 
4 | C#Cc1ccc(-c2c(C)nnc(Cl)c2-c2c(F)cc(F)cc2F)cc1 | 3 (≈ 8.36 µM) | 1 (≈ 2.79 µM) | 1 (≈ 2.79 µM) | 
5 | Cc1nnc(Cl)c(-c2c(F)cc(F)cc2F)c1-c1ccc(Cl)nc1 | 1 (≈ 2.7 µM) | 2 (≈ 5.4 µM) | 1 (≈ 2.7 µM) | 
6 | COc1cc(F)cc(F)c1-c1c(Cl)nnc(C)c1-c1ccc(Cl)nc1 | > 200 | 17 (≈ 44.5 µM) | 95 (≈ 249 µM) | 
7 | Cc1nnc(Cl)c(-c2c(F)cc(F)cc2F)c1Cc1ccccc1 | 77 (≈ 221 µM) | 56 (≈ 161 µM) | 50 (≈ 143 µM) | 
8 | Fc1cc(F)c(-c2c(Cl)nnc(Cl)c2-c2ccc(Cl)cc2)c(F)c1 | 127 (≈ 326 µM) | 134 (≈ 344 µM) | 96 (≈ 246 µM) | 
9 | COc1cc(F)c(-c2c(Cl)nnc(C)c2-c2ccc(Cl)nc2)c(F)c1 | 1 (≈ 2.62 µM) | 1 (≈ 2.62 µM) | 3 (≈ 7.85 µM) | 
10 | Cc1nnc(Cl)c(-c2ncc(Cl)cc2Cl)c1-c1ccc(Cl)nc1 | 15 (≈ 38.9 µM) | 33 (≈ 85.5 µM) | 9 (≈ 23.3 µM) | 
11 | Cc1nnc(Cl)c(-c2c(F)cccc2F)c1-c1ccc(Cl)nc1 | 78 (≈ 221 µM) | 54 (≈ 153 µM) | 60 (≈ 170 µM) | 
12 | Cc1nnc(C)c(-c2c(F)cc(F)cc2F)c1-c1ccc(Cl)cc1 | 4 (≈ 11.5 µM) | 18 (≈ 51.6 µM) | 14 (≈ 40.1 µM) | 
13 | Cc1nnc(Cl)c(-c2c(F)cc(F)cc2F)c1-c1ccc2ccccc2n1 | 1 (≈ 2.59 µM) | 4 (≈ 10.4 µM) | 5 (≈ 13 µM) | 
14 | COc1nnc(Cl)c(-c2c(F)cc(F)cc2F)c1-c1ccc(Cl)cc1 | 58 (≈ 151 µM) | 92 (≈ 239 µM) | 14 (≈ 36.3 µM) | 
15 | CN(C)c1nnc(Cl)c(-c2c(F)cc(F)cc2F)c1-c1ccc(Cl)cc1 | 40 (≈ 100 µM) | 16 (≈ 40.2 µM) | 6 (≈ 15.1 µM) | 
16 | Cc1nnc(Cl)c(-c2c(F)cc(F)cc2F)c1-c1ccc(Cl)s1 | 25 (≈ 66.6 µM) | 49 (≈ 131 µM) | 41 (≈ 109 µM) | Active
17 | COc1cc(F)c(-c2c(Cl)nnc(C)c2-c2ccc(Cl)nc2)cc1F | 23 (≈ 60.2 µM) | 19 (≈ 49.7 µM) | 46 (≈ 120 µM) | 
18 | CC(=O)O[C@H]1C(=O)[C@@]2(C)[C@H]([C@H](OC(=O)c3ccccc3)[C@]3(O)C[C@H](OC(=O)[C@H](O)[C@@H](NC(=O)c4ccccc4)c4ccccc4)C(C)=C1C3(C)C)[C@]1(OC(C)=O)CO[C@@H]1C[C@@H]2O |  |  |  | Active
19 | Cc1nnc(O)c(-c2c(F)cc(F)cc2F)c1-c1ccc(Cl)cc1 | > 200 | > 200 | > 200 | 
20 | Cc1nnc(Cl)c(-c2c(F)cc(F)cc2F)c1-c1ccc(Cl)cc1 | 6 (≈ 16.3 µM) | 2 (≈ 5.42 µM) | 2 (≈ 5.42 µM) | 

Source: ChEMBL document CHEMBL2016502, “Synthesis and fungicidal activity of tubulin polymerisation promoters. Part 2: pyridazines” (2012)
